# Reference: paper PMC3343186 (Nature, 2012)
# Columns and labels:
# [1] = cited from earlier work
# [2] = target: T1, REV-ERBα (Homo sapiens, UniProt P20393); format: cell-based; conditions: HEK293 cells, comparison with SR9011 and SR9009
# T1 sequence (P20393 284-614 limits assumed): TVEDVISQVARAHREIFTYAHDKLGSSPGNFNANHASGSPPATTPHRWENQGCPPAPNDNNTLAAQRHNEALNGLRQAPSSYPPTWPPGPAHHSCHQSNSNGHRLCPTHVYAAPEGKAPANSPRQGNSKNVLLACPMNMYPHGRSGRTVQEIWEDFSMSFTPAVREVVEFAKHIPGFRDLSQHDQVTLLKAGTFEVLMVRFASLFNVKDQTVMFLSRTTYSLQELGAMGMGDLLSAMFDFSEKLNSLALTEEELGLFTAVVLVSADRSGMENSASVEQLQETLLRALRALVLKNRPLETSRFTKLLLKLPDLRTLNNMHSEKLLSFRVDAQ
# [3] = tested on: C57Bl6 mice; test: Circadian wheel running activity under constant darkness; format: in vivo; conditions: single dose 100 mg/kg i.p. at CT6
# Method in brief: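 C57Bl6 mice in wheel cages were kept 7 days on 12h:12h L:D, then moved to constant darkness. After 12 days in D:D, mice received a single i.p. injection of vehicle or test compound at CT6.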
# [4] = tested on: lean C57Bl6 mice; test: Fasting plasma TG and Chol in lean C57Bl6 mice; format: in vivo; conditions: 100 mg/kg i.p. b.i.d., 10 days
# Method in brief: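 Lean C57Bl6 mice were given 100 mg/kg i.p. twice daily at CT0 and CT12 for 10 days, then fasting plasma triglycerides and total cholesterol were measured. Mean ± s.e.m., n=6-10.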
# [5] = tested on: metabolic genes in DIO mice tissues; test: Metabolic gene expression in liver, WAT and skeletal muscle of DIO mice; format: in vivo; conditions: 100mg/kg i.p. b.i.d., 30 days
# Method in brief: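 Diet-induced obese C57BL6 mice, 20 weeks old, had 14 weeks on high-fat diet (20% carbohydrate, 60% fat) and continued on it under twice-daily i.p. dosing. Liver, WAT and skeletal muscle mRNA was quantified by QPCR, normalised to Cyclophilin b. n=6-10.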
# [6] = tested on: C57Bl6 mice; test: Circadian locomotor activity under L:D; format: in vivo; conditions: L:D 12h:12h, single injection
# Method in brief: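 Wheel-running actograms were recorded in C57Bl6 mice kept on 12:12 L:D after single i.p. injections of vehicle or test compound. The protocol was otherwise as in the constant-darkness wheel experiment. n=6-10.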
# [7] = tested on: diet-induced obese C57BL6 mice; test: Diet-induced obese mice, 30-day treatment; format: in vivo; conditions: DIO C57Bl6 mice, 100mg/kg i.p. b.i.d., 30 days
# [8] = tested on: ob/ob mice; test: ob/ob mice, 12-day dosing; format: in vivo; conditions: 100 mg/kg i.p. b.i.d., 12-days
# Method in brief: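 Leptin-deficient ob/ob mice were dosed 100 mg/kg i.p. twice daily for 12 days. Body weight and body fat content were tracked; glucose and insulin tolerance were also assessed. Mean ± s.e.m., n=6-10.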
# [9] = tested on: REV-ERB responsive genes in the liver; test: Expression of REV-ERB responsive genes in liver after 6-day dosing; format: in vivo, mice; conditions: various doses i.p., b.i.d., 6-days
# [10] = tested on: C57Bl6 mice; test: Comprehensive laboratory animal monitoring system; format: in vivo
# Method in brief: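 C57Bl6 mice in CLAMS cages were dosed 100 mg/kg i.p. twice daily at CT0 and CT12 for 10 days. Oxygen consumption (VO2) and RER were recorded across diurnal and nocturnal phases. Fat mass was measured by DEXA after the run. Mean ± s.e.m., n=6-10.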
# [11] = tested on: metabolic genes in skeletal muscle; test: Circadian gene expression in skeletal muscle after single dose; format: in vivo, mice; conditions: single dose 100 mg/kg i.p. at CT0
# Method in brief: (§1)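 Male C57BL6 mice, 8-10 weeks, housed on 12h:12h L:D or in constant darkness, received a single 100 mg/kg i.p. dose at CT0. Groups (n=6) were sacrificed at CT0, CT6, CT12 and CT18; tissue mRNA measured by real-time QPCR. Data double plotted; mean ± s.e.m.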
# [12] = tested on: clock and metabolic genes in the liver; test: Circadian gene expression in liver after single dose; format: in vivo, mice
# Method in brief: as §1
# [13] = tested on: Balb/c or C57Bl6 mice; test: Body weight and fat mass in lean mice on chronic dosing; format: in vivo
# Method in brief: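 Balb/c mice given 100 mg/kg i.p. twice daily at CT0 and CT12 for 12 days; body weight and fat mass followed over treatment. Mean ± s.e.m., n=6-10 mice.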
# [14] = tested on: core clock genes in the hypothalamus; test: Core clock gene expression in hypothalamus; format: in vivo, mice
# [15] = tested on: metabolic genes in white adipose tissue (WAT); test: Circadian gene expression in white adipose tissue after single dose; format: in vivo, mice
# Method in brief: as §1
# [16] = tested on: SCN explants (Per2:luc); test: Bioluminescence of SCN explants from Per2:luc reporter mouse; format: cell-based; conditions: 5 μM
# [17] = C57Bl6 mice, 100mg/kg i.p. b.i.d., 10 days
# [18] = single dose 100 mg/kg i.p. at CT0
# [19] = D:D, 100 mg/kg i.p. single dose at CT0
smiles,measurement,setting,value
CC(C)(C)OC(=O)CN(Cc1ccc(Cl)cc1)Cc1ccc([N+](=O)[O-])s1 [GSK4112],plasma exposure,[1],no plasma exposure
same,activity in GAL4-REV-ERBα and GAL4-REV-ERBβ cotransfection assays,[2],limited activity
CCOC(=O)N1CCC(CN(Cc2ccc(Cl)cc2)Cc2ccc([N+](=O)[O-])s2)C1 (centres unmarked) [SR9009],locomotor activity during the subject dark phase,[3],loss of the subsequent active period
same,plasma total cholesterol,[4],reduce the levels
same,plasma triglycerides,[4],reduce the levels
same,Cpt1b expression in skeletal muscle,[5],induced the expression
same,Fasn expression in liver,[5],significant decrease
same,Hk1 expression in skeletal muscle,[5],induced the expression
same,Hmgcr expression in liver,[5],significant decrease
same,Pkm2 expression in skeletal muscle,[5],induced the expression
same,Ppargc1b expression in skeletal muscle,[5],induced the expression
same,Scd1 expression in liver,[5],significant decrease
same,Srebf2 expression in liver,[5],significant decrease
same,Ucp3 expression in skeletal muscle,[5],induced the expression
same,expression of genes encoding enzymes involved in TG synthesis in WAT,[5],decrease in expression
same,delay in the onset of locomotor activity,[6],1 to 3 h
same,decrease in plasma insulin levels (trend),[7],35%
same,decrease in plasma leptin,[7],80%
same,decrease in plasma total cholesterol (Chol),[7]; fasting,47%
same,decrease in plasma triglycerides (TGs),[7]; fasting,12%
same,reduction of plasma glucose,[7]; fasting,19%
same,reduction of plasma non-esterified fatty acids (NEFA),[7]; fasting,23%
same,decrease in proinflammatory cytokine IL-6,[7]; plasma,72%
same,glucose or insulin tolerance,[8],no significant alterations
same,weight gain,[8],suppressed the degree of weight gain
CCCCCNC(=O)N1CCC(CN(Cc2ccc(Cl)cc2)Cc2ccc([N+](=O)[O-])s2)C1 (centres unmarked) [SR9011],Cyp7a1 expression in liver,[9],dose-dependently suppressed
same,Serpine1 expression in liver,[9],dose-dependent suppression
same,increase in nocturnal food consumption,[10]; [17],10%
same,increase in oxygen consumption (VO2),[10]; [17],5%
same,rate of food intake,[10]; [17],no effect
same,respiratory exchange ratio,[10]; [17],no change
same,total daily food intake,[10]; [17],no effect
same,decrease in movement,"[10]; C57Bl6 mice, 100mg/kg i.p. b.i.d., 10 days, x-axis beam breaks",15%
same,fat mass (DEXA) vs. vehicle,[10]; after 10-day CLAMS experiment,decrease in fat mass
same,locomotor activity during the subject dark phase,[3],loss of the subsequent active period
same,Cpt1b expression in skeletal muscle,[11],elevated
same,Hk1 expression in skeletal muscle,[11],increase
same,Pkm2 expression in skeletal muscle,[11],increase
same,Pppargc1b expression in skeletal muscle,[11],elevated
same,Ucp3 expression in skeletal muscle,[11],elevated
same,plasma total cholesterol,[4],reduce the levels
same,plasma triglycerides,[4],reduce the levels
same,Nampt gene expression in the liver,[12]; single dose,suppressed the circadian rhythm
same,Nocturnin (Ccrn4l) expression in hepatic tissue,[12]; single dose,suppression
same,Bmal1 expression in liver,[12]; [18],unaffected
same,Cyp7a1 expression in liver,[12]; [18],decreased
same,Fasn expression in liver,[12]; [18],phase shifted
same,Npas2 expression in liver,[12]; [18],unaffected
same,Per2 expression pattern in liver,[12]; [18],altered
same,Ppargc1a circadian expression in liver,[12]; [18],suppressed
same,Ppargc1b circadian expression in liver,[12]; [18],suppressed
same,Scd1 expression in liver,[12]; [18],suppressed
same,Srebf1 expression in liver,[12]; [18],suppressed
same,Srebf2 expression in liver,[12]; [18],decreased
same,Hmgcr expression in liver,"[12]; single dose 100 mg/kg i.p. at CT0, acute model",unaffected
same,body weight and fat mass,"[13]; 100mg/kg, i.p., b.i.d., 12 days",weight loss due to decreased fat mass
same,food intake,"[13]; chronic administration, data not shown",not affected
same,circadian pattern of Rev-erbα expression in hypothalamus,[14]; D:D conditions,completely suppressed
same,Bmal1 expression in hypothalamus,[14]; [19],left shift in the phase
same,Cry2 expression in hypothalamus,[14]; [19],suppressed
same,Per2 expression amplitude in hypothalamus,[14]; [19],enhanced
same,circadian pattern of expression of Npas2 in hypothalamus,[14]; [19],completely eliminated
same,pattern of expression of Clock in hypothalamus,[14]; [19],enhanced amplitude of the oscillation
same,circadian pattern of Rev-erbα expression in hypothalamus,[14]; L:D conditions,no effect
same,Nocturnin (Ccrn4l) expression in adipose tissue,[15]; single dose,suppression
same,Dgat1 expression in WAT,[15]; [18],suppressed
same,Dgat 2 expression in WAT,[15]; [18],suppressed
same,Hsl expression in WAT,[15]; [18],suppressed
same,Mgat circadian expression in WAT,[15]; [18],disturbed
same,Plin1 expression in WAT,[15]; [18],suppressed
same,delay in the onset of locomotor activity,[6],1 to 3 h
same,amplitude of the oscillations in SCN explants,[16],suppressed the amplitude
same,circadian oscillations in SCN explants,[16],reversible inhibition of circadian oscillations
same,period of the oscillations in SCN explants,[16],no effect on the period
